The text below walks through data of ChEMBL document CHEMBL1129558, “2(S)-((3,5-bis(trifluoromethyl)benzyl)-oxy)-3(S)-phenyl-4- ((3-oxo-1,2,4-triazol-5-yl)methyl)morpholine (1): a potent, orally active, morpholine-based human neurokinin-1 receptor antagonist” (J Med Chem, 1996).

One data set addresses Substance-P receptor (Homo sapiens, UniProt P25103). The data set is described as follows: Displacement of [125I]-labeled SP from human Tachykinin receptor 1 expressed in CHO cells. The class given is cell-based. In a few lines: (§1)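 Human receptor expressed in CHO cells; values are given as mean with SD from 3 determinations unless otherwise stated.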
A general note: Loss of bound radioactivity is the signal in a displacement assay; it reports binding, not function.

Data set [1] can be described thus: Physicochemical property was determined. The class given is ADME.
The subject of a further data set is Cavia porcellus. The data set is described as follows: SP-induced dermal inflammation assay in guinea pig after peroral administration followed by SP challenge id after 1 hr. Type of data set: functional. The conditions noted are these: oral, read-out: ID50 (the source's name). Summed up: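 Guinea pigs received antagonist orally, then an intradermal substance P challenge 1 h later. Read-out was SP-induced plasma extravasation in skin. Dose–response data used 5–12 animals per data point.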

Data set [2] can be described thus: Inhibition of [3H]diltiazem binding to L-type [Ca2+] channel in rabbit skeletal muscle. The class given is tissue-based, Oryctolagus cuniculus, Muscle tissue.
The target of another data set is T1, Neuromedin-K receptor (Homo sapiens, UniProt P29371).
T1 sequence (P29371 whole entry): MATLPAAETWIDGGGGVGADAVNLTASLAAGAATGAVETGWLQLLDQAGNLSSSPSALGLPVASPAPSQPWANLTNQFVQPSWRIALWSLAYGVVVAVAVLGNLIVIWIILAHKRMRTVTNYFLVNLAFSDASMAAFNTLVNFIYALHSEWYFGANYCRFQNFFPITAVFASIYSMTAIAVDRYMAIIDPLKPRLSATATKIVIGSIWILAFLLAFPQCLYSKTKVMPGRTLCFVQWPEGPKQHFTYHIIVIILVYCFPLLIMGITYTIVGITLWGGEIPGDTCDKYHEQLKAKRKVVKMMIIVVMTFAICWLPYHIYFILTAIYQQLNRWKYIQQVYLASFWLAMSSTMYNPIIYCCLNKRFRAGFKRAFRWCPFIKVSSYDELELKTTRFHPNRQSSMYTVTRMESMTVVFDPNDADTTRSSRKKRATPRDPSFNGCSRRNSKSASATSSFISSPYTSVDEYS
Put plainly: Displacement of [125I]-labeled SP from the human Tachykinin receptor 3 expressed in CHO cells. Type of data set: cell-based. In a few lines:
as §1

Another data set deals with T2, Substance-K receptor (Homo sapiens, UniProt P21452).
T2 sequence (P21452 whole entry): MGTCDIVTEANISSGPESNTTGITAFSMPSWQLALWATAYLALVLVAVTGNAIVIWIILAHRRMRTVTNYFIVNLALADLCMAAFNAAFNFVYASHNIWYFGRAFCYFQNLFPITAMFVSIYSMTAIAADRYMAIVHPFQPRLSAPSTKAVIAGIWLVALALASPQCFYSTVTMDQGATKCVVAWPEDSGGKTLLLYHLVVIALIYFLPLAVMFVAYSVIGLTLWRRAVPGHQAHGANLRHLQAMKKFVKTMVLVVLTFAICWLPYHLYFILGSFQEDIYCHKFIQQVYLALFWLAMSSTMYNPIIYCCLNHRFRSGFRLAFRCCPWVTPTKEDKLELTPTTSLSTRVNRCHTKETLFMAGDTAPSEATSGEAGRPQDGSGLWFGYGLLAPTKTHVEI
Put plainly: Displacement of [125I]-labeled SP from the human Tachykinin receptor 2 expressed in CHO cells. Type of data set: cell-based. Summed up: as §1

The nature of data set [3]: Physicochemical property pKa of benzyl amine was determined.
A short description of data set [4]: Physicochemical property pKa of piperdine amine was determined.

Sequence of Substance-P receptor (P25103 whole entry): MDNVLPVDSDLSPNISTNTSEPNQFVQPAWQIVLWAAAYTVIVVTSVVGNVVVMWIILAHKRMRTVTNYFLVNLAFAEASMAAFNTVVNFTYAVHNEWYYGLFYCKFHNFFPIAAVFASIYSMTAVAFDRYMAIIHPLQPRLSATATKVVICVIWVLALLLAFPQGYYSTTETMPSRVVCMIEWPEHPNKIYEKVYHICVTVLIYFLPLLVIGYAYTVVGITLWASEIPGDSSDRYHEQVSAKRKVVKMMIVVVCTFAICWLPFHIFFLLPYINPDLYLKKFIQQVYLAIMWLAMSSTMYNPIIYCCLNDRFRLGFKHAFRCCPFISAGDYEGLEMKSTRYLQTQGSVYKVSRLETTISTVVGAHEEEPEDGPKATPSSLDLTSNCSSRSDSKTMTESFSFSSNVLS

Compound `COC(=O)CN1CCO[C@H](OCc2cc(C(F)(F)F)cc(C(F)(F)F)c2)[C@@H]1c1ccccc1` gave an IC50 at Substance-P receptor of 1.6 nM. Same read-out and setting: to `FC(F)(F)c1cc(CO[C@H]2OCCN(Cn3cncn3)[C@H]2c2ccccc2)cc(C(F)(F)F)c1` belongs 0.13 nM; to `NC(=O)CN1CCO[C@H](OCc2cc(C(F)(F)F)cc(C(F)(F)F)c2)[C@@H]1c1ccccc1`, 1.1 nM; to `O=C(O)CN1CCO[C@H](OCc2cc(C(F)(F)F)cc(C(F)(F)F)c2)[C@@H]1c1ccccc1`, 66 nM. Compound `O=c1[nH]nc(CN2CCO[C@H](OCc3cc(C(F)(F)F)cc(C(F)(F)F)c3)[C@@H]2c2ccccc2)[nH]1` registered a pKa in data set [1] of less than 3. Further, the ED50 with Cavia porcellus is 0.009 mg/kg. The 50% inhibitory concentration (IC50) in data set [2] came out at 11000 nM; on Substance-P receptor it was 0.09 nM; on Neuromedin-K receptor, 150 nM; at Substance-K receptor, 7000 nM. In turn, `FC(F)(F)c1cc(CO[C@@H]2OCCN[C@H]2c2ccccc2)cc(C(F)(F)F)c1` (stereo in doubt; 12) gave an IC50 on Substance-P receptor of 376 nM. With `FC(F)(F)c1cc(CO[C@H]2OCCN[C@@H]2c2ccccc2)cc(C(F)(F)F)c1` (stereo in doubt; 13), the 50% inhibitory concentration (IC50) on Substance-P receptor was 287 nM.

Consider `FC(F)(F)c1cc(CO[C@@H]2OCCN[C@@H]2c2ccccc2)cc(C(F)(F)F)c1` (stereo in doubt; 14), for which the IC50 at Substance-P receptor is 59 nM. `FC(F)(F)c1cc(CO[C@H]2OCCN[C@@H]2c2ccccc2)cc(C(F)(F)F)c1` (stereo in doubt; 20) registered a concentration for half-maximal inhibition (IC50) at Substance-P receptor of 21 nM.

In the case of `FC(F)(F)c1cc(CO[C@@H]2OCCN[C@@H]2c2ccccc2)cc(C(F)(F)F)c1` (stereo in doubt; 21), the IC50 on Substance-P receptor came out at 116 nM. `FC(F)(F)c1cc(CO[C@@H]2OCCN[C@H]2c2ccccc2)cc(C(F)(F)F)c1` (stereo in doubt; 22) yielded an IC50 at Substance-P receptor of 19 nM.

On to `COc1ccccc1CN[C@H]1CCCN[C@H]1c1ccccc1` [CP-99994], for which the pKa in data set [3] turned out to be 4; in data set [4] it was 8.7. In the data set on Cavia porcellus, the ED50 was determined as 1.6 mg/kg. This compound showed an IC50 in data set [2] of 4000 nM.

By IC50 is commonly meant the concentration needed to halve the response being measured. A lower IC50 goes with higher potency. Broadly, the pKa is the pH at which an ionisable group is half protonated. High values mean a group that holds its proton tightly, low ones a group that gives up its proton readily.
